Screens (PubChem BioAssay)
HCV NS3 hel inh: inhibitors of HCV NS3 helicase, primary screen, biochemical, Cy5 molecular beacon fluorescence | inhibition, % at 10.9 µM | Hepatitis C virus NS3 helicase | AID 1800, 2009 | NS3 helicase DNA unwinding | actives 0.56% (n = 290,000);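 active = inhibition above the mean of all tested compounds plus 3 SD, set per campaign, cut at about 35% in these data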
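Control set: DMSO versus 110 µM thioflavine S; Material: NS3 helicase fragment of HCV; Measured by: Cy5 fluorescence at 0 and 60 min, beacon hairpin quenching; Read-out basis: percent inhibition from t60/t0 fluorescence ratio; Times: reaction time 60 min, 25 °C; Repeats: single replicate; Compound dosing: single dose, 10.9 µM nominal final, DMSO 0.8% final.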
HSF-1 act: HSF-1 activators, primary screen, NIH3T3-HGL cells, MG132 stress, luminescence, single point; NIH3T3-HGL HSF-1 luciferase reporter, 8 h; 100% = twice DMSO control signal; activation, % at 9 µM; actives 1.7% (n = 300,000); AID 504408, 2011;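 active = mean replicate activation of at least 50% with a set share of replicates each reaching 50%; inconclusive = only one of those two conditions met; inactive = mean below 50% and too few replicates reaching it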
HSF1 inhib: HSF1 inhibitors in luciferase reporter cells, primary screen, cell-based, NIH3T3, luminescence. NIH3T3-HGL HSE-luciferase, MG132-induced, luminescence 8 h; stronger effect = lower value. activity change, negative = inhibition, % at 7.5 µM (by protocol). actives 0.77% (n = 300,000);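 active = more than half of replicate wells show activity change below -50%, luminescence cut by over half; inconclusive = some wells, but at most half, below -50%; inactive = no replicate well below -50%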;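 also: luciferase reports HSF-1 transcriptional activity via heat shock element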
Lipid droplet: inhibitors of hepatocyte lipid droplet formation, primary screen, imaging, high-throughput imaging, BODIPY stain; AML12 mouse hepatocytes, oleate lipid droplets; actives 0.4% (n = 240,000); inhibition, % at 6.5 µM;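 active = lipid droplet intensity inhibited by at least 50%, with more than 500 cells counted; inconclusive = wells with under 300 cells, treated as cytotoxic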
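material = mouse AML12 hepatocyte cell line, fixed after treatment | also added = 100 µM oleic acid challenge | doses = compound at 6.5 µM only | schedule = overnight exposure | technique = Image-based BODIPY and DAPI two-channel analysis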
HSP90 refold inh: HSP90 inhibitors, primary screen, cell lysate, luminescence; Heat shock protein HSP 90 (rabbit reticulocyte lysate; luciferase refolding); Rabbit reticulocyte lysate, luciferase refolding luminescence, 3 h; inhibition, % at 5.6 µM; actives 0.91% (n = 290,000); AID 1789, 2009;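 active = inhibition above the screen-wide mean plus 3 SD, computed separately per campaign, cut at about 16% in these data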;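 also: inhibitors lower the luminescence because luciferase stays unfolded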
A number is an active result; i = inactive; ? = inconclusive; nt = no result shown. Rows were chosen to be rich in hits. Some 3.8% of all compounds tested hit in one or more screens of this group.

SMILES | HCV NS3 hel inh | HSF-1 act | HSF1 inhib | Lipid droplet | HSP90 refold inh
CC(OC(=O)c1cc(S(=O)(=O)N2CCOCC2)ccc1F)C(=O)NCc1ccc2c(c1)OCO2 (stereo not drawn) | nt | i | i | nt | nt
Oc1cccnc1Sc1cccc(C(F)(F)F)c1 | nt | 86 | i | nt | nt
O=c1c(/C=N\NS(=O)(=O)c2ccccc2)coc2ccc(Cl)cc12 | i | i | -75 | i | i
CC(=O)N1c2c(cc(Br)cc2S(=O)(=O)NCc2ccc(C)cc2)CC1C (stereo not drawn) | i | i | i | i | i
CCc1ccc(NC(=O)Cn2nnc(C(=O)NCc3ccco3)c2N)cc1 | i | i | i | i | i
Cc1ccc(S(=O)(=O)N2CCCCC2)cc1C(=O)NCC1CCCO1 (stereo not drawn) | i | i | i | i | i
COc1cc2c(cc1OC)C(C)N(C(=O)C1=NN(c3cccc(C)c3)C(=O)CC1)CC2 (stereo not drawn) | i | i | i | i | i
Cc1cc(/C=C2\SC(=S)NC2=O)c(C)n1C | i | i | i | nt | i
Nn1c(SCc2ccc(Br)cc2)nnc1-c1cccnc1 | i | i | i | i | i
COC(=O)c1cc(S(=O)(=O)N2CCOCC2)c(Cl)cc1N1CCOCC1 | i | i | i | i | i
CCOC(=O)C(=O)/C(C#N)=C/Nc1ccccc1 | i | 51.9 | i | i | i
Cc1ccn2cc(CSc3ccccc3)nc2c1 | i | 53 | i | i | i
CC(C)N1CC(C(=O)Nc2ccc(F)c(Cl)c2)CC1=O (stereo not drawn) | i | i | i | i | i
N#CCCN(C(=S)NC(=O)c1ccco1)c1ccccc1F | i | i | i | i | i
O=C(COc1ccc(Cl)cc1Cl)NCc1ccco1 | i | nt | nt | nt | i
O=C(CC(=O)Nc1ccc(Cl)cc1Cl)Nc1ccc(Cl)cc1Cl | i | i | i | i | i
COc1ccc2c(c1)CCC1C2=NN(/C(C)=C\C(C)=O)C1c1ccc(F)cc1 (stereo not drawn) | i | i | i | i | i
COc1cccc(N=Nc2ccc(O)c3ncccc23)c1 | i | 90 | i | i | i
CCOC(=O)c1sc(NC(=O)c2ccc(C)s2)cc1C | i | 69 | i | nt | i
CN(c1ccccc1C(=O)N1CCN(Cc2ccc3c(c2)OCO3)CC1)S(C)(=O)=O | i | i | i | i | i
COc1ccccc1/C=C(\C)C(=O)c1c(C)cc(C)[nH]c1=O | i | 57 | i | i | i
COC(=O)C1=NN(C(=O)c2ccccc2)C(C)(O)C1 (stereo not drawn) | i | i | i | i | i
O[C@@H]1C2CCCC1[C@]1(O)CCCCC1C2 (stereo partly drawn) | i | 53 | i | nt | i
COC(=O)c1cn(NC(=O)CCC2CCCC2)c(=O)c2ccccc12 | i | i | -77 | i | i
CCCCc1nnc(NC(=O)C2CC(=O)N(c3ccc4c(c3)OCCO4)C2)s1 (stereo not drawn) | i | i | i | i | i
SMILES | HCV NS3 hel inh | HSF-1 act | HSF1 inhib | Lipid droplet | HSP90 refold inh
N#Cc1c(C(F)(F)F)cc(-c2ccco2)nc1SCc1ccccn1 | i | i | i | i | i
Cc1ccc(NC(=O)c2cc(N3C(=O)C=CC3=O)ccc2Cl)cc1C | i | 60 | i | i | i
N#Cc1ccsc1NC(=O)C1CC(=O)N(Cc2ccccc2)C1 (stereo not drawn) | nt | i | i | nt | nt
O=C(/C(=N/N=C/c1ccc(O)c(O)c1)c1ccccc1)c1ccccc1 | i | 90 | i | i | i
Cc1ccc(NC(=O)/C(C#N)=C/c2cccs2)c(C)c1 | i | 53.4 | i | i | i
COc1cc(CNc2ccc3[nH]c(=O)[nH]c3c2)ccc1OCc1ccc(Cl)cc1 | i | 83 | i | i | i
Cc1c(C(=O)c2ccc(Cl)cc2[N+](=O)[O-])c2ccccn2c1CCC#N | i | i | i | i | i
COC(=O)c1c(C)[nH]c(C(=O)/C=C/c2ccccc2F)c1C | i | 66 | i | i | i
CCOC(=O)C1CCCN(C(=O)Cn2ncc3c([nH]c4ccc(C)cc43)c2=O)C1 (stereo not drawn) | i | i | i | i | i
COc1cc(SC#N)ccc1N=Cc1c(C)[nH]n(-c2cccc3ccccc23)c1=O | i | i | i | nt | 16.4
Cc1ccc(NC(=S)N/N=C/c2cccn2Cc2ccccc2F)cc1 | i | i | i | i | i
CCCC12CN3CC(C)(CN(C1)C3c1ccc(OC)cc1)C2=O (stereo not drawn) | i | i | i | nt | i
Cc1ncc([N+](=O)[O-])n1CC(=O)Nc1ccc(F)cc1 | i | i | -74 | i | i
COc1ccc(N=Cc2c(O)ccc3ccccc23)cc1 | i | i | -58.4 | i | i
Cc1ccc(S(=O)(=O)NC2CC2)cc1[N+](=O)[O-] | i | i | i | i | i
CC1=NN(C(=O)c2ccc(Cl)cc2)C(O)(c2ccccc2)C1 (stereo not drawn) | i | i | i | i | i
Nc1ccc(C23CC4CC(CC(O)(C4)C2)C3)cc1 | i | i | -78 | nt | i
COc1ccc(-c2cc(-c3ccccc3)c(C#N)c(S(C)(=O)=O)n2)cc1 | i | 71 | i | i | i
COC(=O)C1=C(C)N(C)C(=S)NC1c1ccc(OC)cc1OC (stereo not drawn) | i | i | i | i | i
CN1CCN(C(=O)CCc2nnc3ccc(N4CCC5(CC4)OCCO5)nn23)CC1 | i | i | i | i | i
O=C(CO/N=C/c1ccccc1)N1c2ccccc2Oc2ccccc21 | i | i | i | i | 16.3
O=C(N/N=C/c1ccncc1)c1cccs1 | i | i | i | nt | i
COc1ccc(S(=O)(=O)Nc2cc(Sc3ncn[nH]3)c(O)c3ccccc23)cc1 | i | nt | nt | i | 76
CCc1noc(C)c1C(=O)Nc1nnc(C2CCCCC2)s1 | i | i | i | i | i
CCC(CC)C(=O)Nc1nnc(SCC(=O)NC(C)(C)C)s1 | i | i | i | i | i
SMILES | HCV NS3 hel inh | HSF-1 act | HSF1 inhib | Lipid droplet | HSP90 refold inh
Cc1ccccc1N1CCN(C(=S)c2ccc(-c3cccc([N+](=O)[O-])c3)o2)CC1 | i | i | i | i | i
Cc1ccc(C(=O)CN2C(=O)NC3(CCCCCC3)C2=O)c(C)c1 | nt | i | i | nt | nt
O=C(O)CC(Cc1ccccc1)(C(=O)O)c1ccccc1 (stereo not drawn) | i | i | i | i | i
Cc1ccc(SCc2cn3cccnc3n2)cc1 | i | i | i | nt | i
Cc1ccc(S(=O)(=O)c2c(C(=O)c3ccccc3)cnc3cc4c(cc23)OCCO4)cc1 | i | i | -66.4 | i | i
COc1ccc(Nc2nc(NCc3ccco3)nc(N)c2[N+](=O)[O-])cc1 | i | 66 | i | i | i
CCc1c(C)sc(NC(=O)c2cccs2)c1C#N | i | i | i | i | i
CCN(CCCNC(=O)C1CCC(=O)N1Cc1ccccc1Cl)c1cccc(C)c1 (stereo not drawn) | i | 77 | i | i | i
